Test results taken from PMC9710334 (BMJ Open Gastroenterology, 2022).

System: patients with advanced primary biliary cholangitis
Test: Phase 1 trial: adverse events graded by CTCAE v4.0, safety and tolerability
Assay type: in vivo, human
Method in brief: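 Seven advanced PBC patients (stage III or higher) received OP-724 iv at 280 (n=6) or 380 (n=1) mg/m2 over 4 hours, twice weekly for 12 cycles, after a single dose given 7 days before cycle 1. AEs and laboratory results were recorded throughout and graded by CTCAE v4.0. The primary endpoint was SAEs where drug causality could not be excluded.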

## C[C@H]1[C@H]2N(C(=O)CN(C)N2C(=O)NCc2ccccc2)[C@@H](Cc2ccc(OP(=O)(O)O)cc2)C(=O)N1Cc1cccc2cccnc12 [OP-724]
280 mg/m^2/4 hours (n=6)
  Abdominal discomfort, Grade 1, patients n (%): 2 (33%)
  Abdominal discomfort, Grade 2, patients n (%): 0
  Abdominal discomfort, Grades 3–5, patients n (%): 0
  Back pain, Grade 1, patients n (%): 0
  Back pain, Grade 2, patients n (%): 1 (17%)
  Back pain, Grades 3–5, patients n (%): 0
  Constipation, Grade 1, patients n (%): 1 (17%)
  Constipation, Grade 2, patients n (%): 0
  Constipation, Grades 3–5, patients n (%): 0
  Dermatitis contact, Grade 1, patients n (%): 1 (17%)
  Dermatitis contact, Grade 2, patients n (%): 0
  Dermatitis contact, Grades 3–5, patients n (%): 0
  Diarrhoea, Grade 1, patients n (%): 1 (17%)
  Diarrhoea, Grade 2, patients n (%): 0
  Diarrhoea, Grades 3–5, patients n (%): 0
  Dry skin, Grade 1, patients n (%): 0
  Dry skin, Grade 2, patients n (%): 1 (17%)
  Dry skin, Grades 3–5, patients n (%): 0
  Fever, Grade 1, patients n (%): 1 (17%)
  Fever, Grade 2, patients n (%): 0
  Fever, Grades 3–5, patients n (%): 0
  Haemorrhage, Grade 1, patients n (%): 0
  Haemorrhage, Grade 2, patients n (%): 1 (17%)
  Haemorrhage, Grades 3–5, patients n (%): 0
  Hepatic function abnormal, Grade 1, patients n (%): 1 (17%)
  Hepatic function abnormal, Grade 2, patients n (%): 1 (17%)
  Hepatic function abnormal, Grades 3–5, patients n (%): 0
  Infusion site extravasation, Grade 1, patients n (%): 0
  Infusion site extravasation, Grade 2, patients n (%): 1 (17%)
  Infusion site extravasation, Grades 3–5, patients n (%): 0
  Nasopharyngitis, Grade 1, patients n (%): 0
  Nasopharyngitis, Grade 2, patients n (%): 0
  Nasopharyngitis, Grades 3–5, patients n (%): 0
  Nausea, Grade 1, patients n (%): 1 (17%)
  Nausea, Grade 2, patients n (%): 0
  Nausea, Grades 3–5, patients n (%): 0
  Open angle glaucoma, Grade 1, patients n (%): 0
  Open angle glaucoma, Grade 2, patients n (%): 1 (17%)
  Open angle glaucoma, Grades 3–5, patients n (%): 0
  Renal impairment, Grade 1, patients n (%): 1 (17%)
  Renal impairment, Grade 2, patients n (%): 0
  Renal impairment, Grades 3–5, patients n (%): 0
  Tooth fracture, Grade 1, patients n (%): 1 (17%)
  Tooth fracture, Grade 2, patients n (%): 0
  Tooth fracture, Grades 3–5, patients n (%): 0
  Vomiting, Grade 1, patients n (%): 1 (17%)
  Vomiting, Grade 2, patients n (%): 0
  Vomiting, Grades 3–5, patients n (%): 0
380 mg/m^2/4 hours (n=1)
  Abdominal discomfort, Grade 1, patients n (%): 0
  Abdominal discomfort, Grade 2, patients n (%): 0
  Abdominal discomfort, Grades 3–5, patients n (%): 0
  Back pain, Grade 1, patients n (%): 0
  Back pain, Grade 2, patients n (%): 0
  Back pain, Grades 3–5, patients n (%): 0
  Constipation, Grade 1, patients n (%): 0
  Constipation, Grade 2, patients n (%): 0
  Constipation, Grades 3–5, patients n (%): 0
  Dermatitis contact, Grade 1, patients n (%): 0
  Dermatitis contact, Grade 2, patients n (%): 0
  Dermatitis contact, Grades 3–5, patients n (%): 0
  Diarrhoea, Grade 1, patients n (%): 0
  Diarrhoea, Grade 2, patients n (%): 0
  Diarrhoea, Grades 3–5, patients n (%): 0
  Dry skin, Grade 1, patients n (%): 0
  Dry skin, Grade 2, patients n (%): 0
  Dry skin, Grades 3–5, patients n (%): 0
